Experimental data taken from ChEMBL document CHEMBL1123990, “The in vitro dental plaque inhibitory properties of a series of N-[1-alkyl-4(1H)-pyridinylidene]alkylamines” (1988).
≈ marks a conversion by molar mass, not a printed value.

Tests used:
Actinomyces viscosus [1] = experiment: Plaque bactericidal index against Actinomyces viscosus M-100 measured as chlorohexidine coefficient; assay type: functional
Method in brief: (§1)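 Hydroxylapatite-grown plaques were exposed once daily for 2 min to varying concentrations of agent until the organisms were killed. The highest level tested was 0.2% w/v for 5 days. Tests were run in duplicate. PBI is the concentration (mM) × duration (min) × frequency (days) needed for plaque kill. CC is the chlorhexidine PBI divided by the test-agent PBI.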

Streptococcus sobrinus [2] = experiment: Plaque bactericidal index against Streptococcus sobrinus 6715-13 measured as chlorohexidine coefficient; assay type: functional; method in brief: as §1
Streptococcus sobrinus [3] = experiment: Minimal bactericidal concentration against Streptococcus sobrinus 6715-13; assay type: functional
Method in brief: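 Plaques were grown on standardized ceramic hydroxylapatite plates and immersed once in agent for 30 min. They were rinsed with sterile distilled water, moved to fresh broth and incubated anaerobically at 37 °C. Kill meant no further culture acid production, no turbidity change, and no growth when 48-h post-treatment plaque samples were subcultured. Tests were run in duplicate.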

Streptococcus sobrinus [4] = experiment: Chlorohexidine coefficient for Streptococcus sobrinus 6715-13; assay type: functional; method in brief: as §1
Actinomyces viscosus [5] = experiment: Chlorohexidine coefficient for Actinomyces viscosus M-100; assay type: functional; method in brief: as §1
Streptococcus sanguinis [6] = experiment: Plaque bactericidal index against Streptococcus sanguis H7P; assay type: functional
Method in brief: (§2)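 Plaques were grown on standardized ceramic hydroxylapatite plates and treated once daily for 2 min with varying concentrations until kill. They were then rinsed in sterile water and incubated in fresh broth at 37 °C anaerobically. Kill meant no acid production, no turbidity change, and no regrowth of 48-h post-treatment subcultures. Tests were run in duplicate. PBI = concn (mM) × min × days to kill; CC = chlorhexidine PBI ÷ test PBI.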

Actinomyces naeslundii [7] = experiment: Plaque bactericidal index against Actinomyces naeslundii 631; assay type: functional; method in brief: as §1
Streptococcus mutans [8] = experiment: Chlorohexidine coefficient for Streptococcus mutans IB1600; assay type: functional; method in brief: as §1
Streptococcus mitis [9] = experiment: Plaque bactericidal index against Streptococcus mitis 90557; assay type: functional; method in brief: as §1
Actinomyces viscosus [10] = experiment: Plaque bactericidal index against Actinomyces viscosus 8A06; assay type: functional; method in brief: as §1
Streptococcus mutans [11] = experiment: Plaque bactericidal index against Streptococcus mutans FA-1; assay type: functional; method in brief: as §1
Streptococcus sanguinis [12] = experiment: Chlorohexidine coefficient for Streptococcus sanguis ATCC 10558; assay type: functional; method in brief: as §1
Streptococcus mitis [13] = experiment: Chlorohexidine coefficient for Streptococcus mitis 90557; assay type: functional; method in brief: as §1
Actinomyces naeslundii [14] = experiment: Plaque bactericidal index against Actinomyces naeslundii N/3; assay type: functional; method in brief: as §1
Streptococcus sobrinus [15] = experiment: Plaque bactericidal index against Streptococcus sobrinus SL-1; assay type: functional; method in brief: as §1
Actinomyces viscosus [16] = experiment: Chlorohexidine coefficient for Actinomyces viscosus 8A06; assay type: functional; method in brief: as §1
Actinomyces naeslundii [17] = experiment: Plaque bactericidal index against Actinomyces naeslundii B74; assay type: functional; method in brief: as §1
Actinomyces viscosus [18] = experiment: Chlorohexidine coefficient for Actinomyces viscosus T14V; assay type: functional; method in brief: as §1
Actinomyces naeslundii [19] = experiment: Chlorohexidine coefficient for Actinomyces naeslundii N/9; assay type: functional; method in brief: as §1
Streptococcus sanguinis [20] = experiment: Chlorohexidine coefficient for Streptococcus sanguis H7P; assay type: functional; method in brief: as §2
Actinomyces naeslundii [21] = experiment: Chlorohexidine coefficient for Actinomyces naeslundii B74; assay type: functional; method in brief: as §1
Streptococcus mutans [22] = experiment: Chlorohexidine coefficient for Streptococcus mutans OMZ-61; assay type: functional; method in brief: as §1
Actinomyces naeslundii [23] = experiment: Chlorohexidine coefficient for Actinomyces naeslundii N/3; assay type: functional; method in brief: as §1
Streptococcus mitis [24] = experiment: Plaque bactericidal index against Streptococcus mitis 176-A1; assay type: functional; method in brief: as §1
Streptococcus sobrinus [25] = experiment: Chlorohexidine coefficient for Streptococcus sobrinus SL-1; assay type: functional; method in brief: as §1
Streptococcus sanguinis [26] = experiment: Plaque bactericidal index against Streptococcus sanguis ATCC 10558; assay type: functional; method in brief: as §1
Streptococcus mutans [27] = experiment: Plaque bactericidal index against Streptococcus mutans IB1600; assay type: functional; method in brief: as §1
Streptococcus mutans [28] = experiment: Plaque bactericidal index against Streptococcus mutans GR-5; assay type: functional; method in brief: as §1
Streptococcus sobrinus [29] = experiment: Plaque bactericidal index against Streptococcus sobrinus 6715-13; assay type: functional; method in brief: as §1
Streptococcus mitis [30] = experiment: Chlorohexidine coefficient for Streptococcus mitis 176-A1; assay type: functional; method in brief: as §1
Actinomyces naeslundii [31] = experiment: Plaque bactericidal index against Actinomyces naeslundii N/9; assay type: functional; method in brief: as §1
Streptococcus mutans [32] = experiment: Chlorohexidine coefficient for Streptococcus mutans FA-1; assay type: functional; method in brief: as §1
Streptococcus mutans [33] = experiment: Plaque bactericidal index against Streptococcus mutans OMZ-61; assay type: functional; method in brief: as §2
Actinomyces viscosus [34] = experiment: Chlorohexidine coefficient for Actinomyces viscosus M-626; assay type: functional; method in brief: as §1
Streptococcus mutans [35] = experiment: Chlorohexidine coefficient for Streptococcus mutans GR-5; assay type: functional; method in brief: as §1
Actinomyces viscosus [36] = experiment: Plaque bactericidal index against Actinomyces viscosus 626; assay type: functional; method in brief: as §1
Actinomyces naeslundii [37] = experiment: Chlorohexidine coefficient for Actinomyces naeslundii 631; assay type: functional; method in brief: as §1
Actinomyces viscosus [38] = experiment: Plaque bactericidal index against Actinomyces viscosus M-100; assay type: functional; method in brief: as §1
Streptococcus sobrinus [39] = experiment: Plaque bactericidal index against Streptococcus sobrinus 6715-13 measured as chlorohexidine coefficient; d=Not bactericidal at highest concentration tested (0.2% w/v, 2min, 5 days); assay type: functional, organism-based; method in brief: as §1
Actinomyces viscosus [40] = experiment: Plaque bactericidal index against Actinomyces viscosus M-100 measured as chlorohexidine coefficient; d=Not bactericidal at highest concentration tested (0.2% w/v, 2min, 5 days); assay type: functional, organism-based; method in brief: as §1

CCCCCCCCn1ccc(=NCCCCCC)cc1.Cl
PBI (Actinomyces viscosus [1]): 3
PBI (Streptococcus sobrinus [2]): 4.6
MBC (Streptococcus sobrinus [3]): 310 µM
CC (Streptococcus sobrinus [4]): 5.6
CC (Actinomyces viscosus [5]): 6.4

CCCCCCCCCCCCN=c1ccn(Cc2ccccc2)cc1.Cl
PBI (Actinomyces viscosus [1]): 10.3
PBI (Streptococcus sobrinus [2]): 15.4
MBC (Streptococcus sobrinus [3]): 1290 µM
CC (Streptococcus sobrinus [4]): 1.7
CC (Actinomyces viscosus [5]): 1.9

CCCCCCCCCCCCN=c1ccn(C)cc1.I
PBI (Actinomyces viscosus [1]): 19.2
PBI (Streptococcus sobrinus [2]): 12.4
MBC (Streptococcus sobrinus [3]): 1240 µM
CC (Streptococcus sobrinus [4]): 2.1
CC (Actinomyces viscosus [5]): 1

Br.CCCCCCCN=c1ccn(CCCCCCC)cc1
PBI (Actinomyces viscosus [1]): 5.4
PBI (Streptococcus sobrinus [2]): 8
MBC (Streptococcus sobrinus [3]): 1350 µM
CC (Streptococcus sobrinus [4]): 3.2
CC (Actinomyces viscosus [5]): 4

Br.CCCCCCCCCN=c1ccn(CCCCCCCC)cc1
PBI (Actinomyces viscosus [1]): 9.7
PBI (Streptococcus sobrinus [2]): 9.7
MBC (Streptococcus sobrinus [3]): 1210 µM
CC (Streptococcus sobrinus [4]): 2.6
CC (Actinomyces viscosus [5]): 1.9

CCCCCCCCN=c1ccn(CCCCCCCC)cc1.Cl [PIRTENIDINE HYDROCHLORIDE]
PBI (Streptococcus sanguinis [6]): 10
PBI (Actinomyces viscosus [1]): 2.8
PBI (Actinomyces naeslundii [7]): 2.8
CC (Streptococcus mutans [8]): 18.3
PBI (Streptococcus mitis [9]): 5
PBI (Actinomyces viscosus [10]): 4.2
PBI (Streptococcus mutans [11]): 1.4
CC (Streptococcus sanguinis [12]): 6.4
CC (Streptococcus mitis [13]): 6.4
PBI (Actinomyces naeslundii [14]): 1.4
PBI (Streptococcus sobrinus [15]): 2.8
CC (Actinomyces viscosus [16]): 4.6
PBI (Actinomyces naeslundii [17]): 1.4
CC (Actinomyces viscosus [18]): 13.7
CC (Actinomyces naeslundii [19]): 13.7
CC (Streptococcus sanguinis [20]): 3.2
CC (Actinomyces naeslundii [21]): 13.7
PBI (Streptococcus sobrinus [2]): 2.8
CC (Streptococcus mutans [22]): 18.3
CC (Actinomyces naeslundii [23]): 13.7
PBI (Streptococcus mitis [24]): 20
CC (Streptococcus sobrinus [25]): 9.1
PBI (Streptococcus sanguinis [26]): 5
PBI (Streptococcus mutans [27]): 1.4
PBI (Streptococcus mutans [28]): 1.4
PBI (Streptococcus sobrinus [29]): 2.8
CC (Streptococcus mitis [30]): 1.6
PBI (Actinomyces naeslundii [31]): 1.4
CC (Streptococcus mutans [32]): 18.3
PBI (Streptococcus mutans [33]): 1.4
MBC (Streptococcus sobrinus [3]): 280 µM
CC (Streptococcus sobrinus [4]): 9.1
CC (Actinomyces viscosus [5]): 6.9
CC (Actinomyces viscosus [34]): 13.7
CC (Streptococcus mutans [35]): 18.3
PBI (Actinomyces viscosus [36]): 1.4
CC (Actinomyces naeslundii [37]): 6.9
PBI (Actinomyces viscosus [38]): 2.8

Br.CCCCCCCCN=c1ccn(CC(CC)CCCC)cc1 (centres undefined)
PBI (Actinomyces viscosus [1]): 12.5
PBI (Streptococcus sobrinus [2]): 12.5
MBC (Streptococcus sobrinus [3]): 1250 µM
CC (Streptococcus sobrinus [4]): 2
CC (Actinomyces viscosus [5]): 1.5

Br.CCCCCCCCN=c1ccn(CCCCCC)cc1
PBI (Actinomyces viscosus [1]): 13.5
PBI (Streptococcus sobrinus [2]): 10.8
MBC (Streptococcus sobrinus [3]): 1350 µM
CC (Streptococcus sobrinus [4]): 2.4
CC (Actinomyces viscosus [5]): 1.4

CCCCCCCCN=c1ccn(CCCCCCCCCCn2ccc(=NCCCCCCCC)cc2)cc1 [OCTENIDINE]
PBI (Actinomyces viscosus [1]): 19.2
PBI (Streptococcus sobrinus [2]): 25.6
MBC (Streptococcus sobrinus [3]): 3200 µM (≈ 1760 µg/mL)
CC (Streptococcus sobrinus [4]): 1
CC (Actinomyces viscosus [5]): 1

N=C(NCCCCCCNC(=N)NC(=N)Nc1ccc(Cl)cc1)NC(=N)Nc1ccc(Cl)cc1 [CHLORHEXIDINE]
PBI (Actinomyces viscosus [1]): 19.2
PBI (Streptococcus sobrinus [2]): 25.6
MBC (Streptococcus sobrinus [3]): 3200 µM (≈ 1620 µg/mL)

CCCCCCCCN=c1ccn(Cc2ccccc2)cc1.Cl
PBI (Actinomyces viscosus [1]): 12
PBI (Streptococcus sobrinus [2]): 24
MBC (Streptococcus sobrinus [3]): 1500 µM
CC (Streptococcus sobrinus [4]): 1.1
CC (Actinomyces viscosus [5]): 1.6

CCCCCCN=c1ccn(CCCCCC)cc1
PBI (Streptococcus sobrinus [39]): Not bactericidal
PBI (Actinomyces viscosus [40]): Not bactericidal
MBC (Streptococcus sobrinus [3]): 1580 µM (≈ 415 µg/mL)

Br.CCCCCCCCn1ccc(=NCC(CC)CCCC)cc1 (centres undefined)
PBI (Actinomyces viscosus [1]): 10
PBI (Streptococcus sobrinus [2]): 10
MBC (Streptococcus sobrinus [3]): 1250 µM
CC (Streptococcus sobrinus [4]): 2.5
CC (Actinomyces viscosus [5]): 1.9

CCCCCCCCCN=c1ccn(CCCCCCCCC)cc1.Cl
PBI (Actinomyces viscosus [1]): 5.2
PBI (Streptococcus sobrinus [2]): 10.4
MBC (Streptococcus sobrinus [3]): 2610 µM
CC (Streptococcus sobrinus [4]): 2.5
CC (Actinomyces viscosus [5]): 4
